Measurements published in ChEMBL document CHEMBL5376019, “Design, synthesis and evaluation of 2-phenylpyrimidine derivatives as novel antifungal agents targeting CYP51” (RSC Med Chem, 2024).
In brackets after ≈: the same amount, converted by molar mass.

What was measured:
[1] = system: Candida parapsilosis; experiment: Antifungal activity against Candida parapsilosis GIM 2.190 assessed as fungal growth inhibition; format: functional; settings: Lodderomyces parapsilosis
Procedure, shortened: (§1)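 Broth microdilution per NCCLS M27-A3, with fluconazole as positive control. Assay medium was RPMI 1640 buffered with MOPS. Inocula were diluted to 1–5 × 10^3 CFU mL−1 and seeded in 96-well plates. Compounds were dissolved in DMSO and serially diluted in the growth medium. MIC was the read-out.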

[2] = system: Candida albicans; experiment: Antifungal activity against Candida albicans ATCC SC5314 assessed as fungal growth inhibition; format: functional; procedure, shortened: as §1
[3] = system: Pichia kudriavzevii; experiment: Antifungal activity against Pichia kudriavzevii GIM 2.1 assessed as fungal growth inhibition; format: functional; procedure, shortened: as §1
[4] = system: Candida tropicalis; experiment: Antifungal activity against Candida tropicalis CGMCC 2.3739 assessed as fungal growth inhibition; format: functional; procedure, shortened: as §1
[5] = system: Candida albicans; experiment: Antifungal activity against Candida albicans CPCC400616 assessed as fungal growth inhibition; format: functional; procedure, shortened: as §1
[6] = system: Cryptococcus neoformans; experiment: Antifungal activity against Cryptococcus neoformans CGMCC 2.3161 assessed as fungal growth inhibition; format: functional; procedure, shortened: as §1
[7] = system: Nakaseomyces glabratus; experiment: Antifungal activity against clinical isolate Candida glabrata assessed as fungal growth inhibition; format: functional; procedure, shortened: as §1
[8] = system: L929; experiment: Cytotoxicity against mouse L929 cells assessed as reduction in cell viability at 32 uM incubated for 24 hrs by CCK-8 assay; format: toxicity, cell-based; settings: l929, 24 h
Procedure, shortened: (§2)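 Cells from ATCC were grown in RPMI-1640 or DMEM with 10% FBS and 1% penicillin/streptomycin. They were seeded at 5 × 10^4 cells/well and allowed to adhere overnight at 37 °C, 5% CO2, with at least 6 replicates per group. Compounds were applied at 2–64 μM for 24 h; medium-only wells served as control. Viability was measured by CCK-8 absorbance at 450 nm.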

[9] = system: DU-145; experiment: Cytotoxicity against human DU-145 cells assessed as reduction in cell viability at 32 uM incubated for 24 hrs by CCK-8 assay; format: toxicity, cell-based; settings: du-145, 24 h; procedure, shortened: as §2
[10] = system: MDA-MB-231; experiment: Cytotoxicity against human MDA-MB-231 cells assessed as reduction in cell viability at 32 uM incubated for 24 hrs by CCK-8 assay; format: toxicity, cell-based; settings: mda-mb-231, 24 h; procedure, shortened: as §2

Row | Structure (SMILES) | MIC [1] | MIC [2] | MIC [3] | MIC [4] | MIC [5] | MIC [6] | MIC [7] | Activity [8] | Activity [9] | Activity [10]
1 | O=C(NC(Cn1ccnc1)C(=O)c1ccc(I)cc1)c1cnc(-c2cccc(F)c2)nc1 (racemic) | > 64 µg/mL | 1 µg/mL (≈ 1.85 µM) | > 64 µg/mL | > 64 µg/mL | 32 µg/mL (≈ 59.1 µM) | > 64 µg/mL | > 64 µg/mL | – | – | –
2 | O=C(NC(Cn1ccnc1)C(=O)c1ccc(Br)cc1)c1cnc(-c2cccc(F)c2)nc1 (racemic) | > 64 µg/mL | 0.5 µg/mL (≈ 1.01 µM) | > 64 µg/mL | 16 µg/mL (≈ 32.4 µM) | 8 µg/mL (≈ 16.2 µM) | > 64 µg/mL | > 64 µg/mL | – | – | –
3 | O=C(NC(Cn1ccnc1)C(=O)c1ccccc1)c1ccc(-c2ccncc2)cc1 (racemic) | > 64 µg/mL | 8 µg/mL (≈ 20.2 µM) | 16 µg/mL (≈ 40.4 µM) | 8 µg/mL (≈ 20.2 µM) | 16 µg/mL (≈ 40.4 µM) | > 64 µg/mL | > 64 µg/mL | – | – | –
4 | Cc1ccc(C(=O)C(Cn2ccnc2)NC(=O)c2cnc(-c3cccc(F)c3)nc2)cc1 (racemic) | 4 µg/mL (≈ 9.31 µM) | 1 µg/mL (≈ 2.33 µM) | 4 µg/mL (≈ 9.31 µM) | 1 µg/mL (≈ 2.33 µM) | 4 µg/mL (≈ 9.31 µM) | 64 µg/mL (≈ 149 µM) | 8 µg/mL (≈ 18.6 µM) | Non-Toxic | Non-Toxic | Non-Toxic
5 | O=C(NC(Cn1ccnc1)C(=O)c1ccccc1)c1ccc(-c2ccccc2)cn1 (racemic) | > 64 µg/mL | > 64 µg/mL | > 64 µg/mL | > 64 µg/mL | > 64 µg/mL | > 64 µg/mL | > 64 µg/mL | – | – | –
6 | O=C(NC(Cn1ccnc1)C(=O)c1ccccc1)c1ccc(-c2cccnc2)cc1 (racemic) | > 64 µg/mL | 8 µg/mL (≈ 20.2 µM) | > 64 µg/mL | > 64 µg/mL | 32 µg/mL (≈ 80.7 µM) | > 64 µg/mL | > 64 µg/mL | – | – | –
7 | O=C(NC(Cn1ccnc1)C(=O)c1ccccc1)c1cc(-c2ccccc2)on1 (racemic) | > 64 µg/mL | 32 µg/mL (≈ 82.8 µM) | > 64 µg/mL | > 64 µg/mL | 64 µg/mL (≈ 166 µM) | > 64 µg/mL | > 64 µg/mL | – | – | –
8 | O=C(NC(Cn1ccnc1)C(=O)c1ccc(F)cc1)c1cnc(-c2cccc(F)c2)nc1 (racemic) | > 64 µg/mL | 16 µg/mL (≈ 36.9 µM) | > 64 µg/mL | > 64 µg/mL | > 64 µg/mL | > 64 µg/mL | > 64 µg/mL | – | – | –
9 | O=C(NC(Cn1ccnc1)C(=O)c1ccccc1)c1ccc(-c2cncnc2)cc1 (racemic) | > 64 µg/mL | > 64 µg/mL | > 64 µg/mL | > 64 µg/mL | > 64 µg/mL | > 64 µg/mL | > 64 µg/mL | – | – | –

Further lines, with some results ahead:

Row | MIC [1] | MIC [2] | MIC [3] | MIC [4] | MIC [5] | MIC [6] | MIC [7] | Structure (SMILES) | Activity [8] | Activity [9] | Activity [10]
10 | > 64 µg/mL | > 64 µg/mL | > 64 µg/mL | > 64 µg/mL | > 64 µg/mL | > 64 µg/mL | > 64 µg/mL | CC(C)c1cccc(-c2ncc(C(=O)NC(Cn3ccnc3)C(=O)c3ccccc3)cn2)c1 (racemic) | – | – | –
11 | > 64 µg/mL | > 64 µg/mL | > 64 µg/mL | > 64 µg/mL | > 64 µg/mL | > 64 µg/mL | > 64 µg/mL | O=C(NC(Cn1ccnc1)C(=O)c1ccccc1)c1cnc(-c2cccc(C(F)(F)F)c2)nc1 (racemic) | – | – | –
12 | > 64 µg/mL | > 64 µg/mL | > 64 µg/mL | > 64 µg/mL | > 64 µg/mL | > 64 µg/mL | > 64 µg/mL | O=C(NC(Cn1ccnc1)C(=O)c1ccccc1)c1cnc(-c2ccc(OC(F)(F)F)cc2)nc1 (racemic) | – | – | –
13 | 64 µg/mL (≈ 154 µM) | 16 µg/mL (≈ 38.5 µM) | > 64 µg/mL | > 64 µg/mL | 32 µg/mL (≈ 77 µM) | > 64 µg/mL | > 64 µg/mL | O=C(NC(Cn1ccnc1)C(=O)c1ccccc1)c1cnc(-c2ccc(F)cc2)nc1 (racemic) | – | – | –
14 | > 64 µg/mL | > 64 µg/mL | > 64 µg/mL | > 64 µg/mL | > 64 µg/mL | > 64 µg/mL | > 64 µg/mL | Cc1ccc(-c2ncc(C(=O)NC(Cn3ccnc3)C(=O)c3ccccc3)cn2)cc1 (racemic) | – | – | –
15 | > 64 µg/mL | > 64 µg/mL | > 64 µg/mL | > 64 µg/mL | > 64 µg/mL | > 64 µg/mL | > 64 µg/mL | COc1ccc(-c2ncc(C(=O)NC(Cn3ccnc3)C(=O)c3ccccc3)cn2)cc1 (racemic) | – | – | –
16 | 32 µg/mL (≈ 74.1 µM) | 8 µg/mL (≈ 18.5 µM) | 16 µg/mL (≈ 37 µM) | 4 µg/mL (≈ 9.26 µM) | 16 µg/mL (≈ 37 µM) | > 64 µg/mL | > 64 µg/mL | O=C(NC(Cn1ccnc1)C(=O)c1ccccc1)c1cnc(-c2ccccc2Cl)nc1 (racemic) | – | – | –
17 | > 64 µg/mL | > 64 µg/mL | > 64 µg/mL | > 64 µg/mL | > 64 µg/mL | > 64 µg/mL | > 64 µg/mL | CCc1ccc(-c2ncc(C(=O)NC(Cn3ccnc3)C(=O)c3ccccc3)cn2)cc1 (racemic) | – | – | –
